Measured values as given in ChEMBL document CHEMBL3576866, “Discovery of a Cyclic Boronic Acid β-Lactamase Inhibitor (RPX7009) with Utility vs Class A Serine Carbapenemases” (J Med Chem, 2015).

Key:
[1] = Inhibition of Escherichia coli recombinant CMY-2 assessed as substrate nitrocefin degradation preincubated for 10 mins followed by substrate addition measured every 10 secs for 10 mins by spectrophotometric analysis
How it was run: (§1)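 β-Lactamases purified from overexpressing recombinant E. coli. Enzyme preincubated with inhibitor at varying concentrations for 10 min at room temperature in 50 mM Na phosphate pH 7.0, 0.1 mg/mL BSA. Then 50 μM nitrocefin (final) added and cleavage read at 490 nm every 10 s for 10 min. Ki derived by the Waley method.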

Klebsiella pneumoniae [2] = assay: Inhibition of Klebsiella pneumoniae KP1088 SHV-11 assessed as biapenem MIC at 4 ug/ml by broth microdilution method
How it was run: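 CLSI broth microdilution (M07-A9, 2012) against the clinical K. pneumoniae isolate. Carbapenem MICs were read alone and with 9f held at a fixed 4 μg/mL.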

[3] = target: Carbapenem-hydrolyzing beta-lactamase KPC (Klebsiella oxytoca) (UniProt Q848S6); assay: Inhibition of Klebsiella oxytoca KX1017 KPC-2 assessed as biapenem MIC at 4 ug/ml by broth microdilution method
[4] = target: Beta lactamase TEM-1 (Klebsiella pneumoniae) (UniProt Q7B899); assay: Inhibition of Klebsiella pneumoniae KP1087 TEM-1 assessed as ertapenem MIC at 4 ug/ml by broth microdilution method
How it was run: (§2)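 CLSI broth microdilution (M07-A9, 2012) MIC of the carbapenem against clinical serine carbapenemase-producing strain, tested alone and with the inhibitor held at a fixed 4 μg/mL.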

[5] = Volume of distribution in rat at 1000 mg/kg, iv administered as 0.5 hrs infusion by HPLC-MS method; assay type: ADME, organism-based; conditions: in vivo
Klebsiella oxytoca [6] = assay: Inhibition of Klebsiella oxytoca KX1017 SHV-30 assessed as ertapenem MIC at 4 ug/ml by broth microdilution method
[7] = target: Beta lactamase TEM-1 (Klebsiella pneumoniae) (UniProt Q7B899); assay: Inhibition of Klebsiella pneumoniae KP1084 TEM-1 assessed as imipenem MIC at 4 ug/ml by broth microdilution method
Klebsiella pneumoniae [8] = assay: Inhibition of Klebsiella pneumoniae KP1004 SHV-11 assessed as imipenem MIC at 4 ug/ml by broth microdilution method; how it was run: as §2
[9] = Inhibition of Escherichia coli recombinant SHV-12 assessed as substrate nitrocefin degradation preincubated for 10 mins followed by substrate addition measured every 10 secs for 10 mins by spectrophotometric analysis; how it was run: as §1
[10] = Inhibition of Escherichia coli recombinant TEM-10 assessed as substrate nitrocefin degradation preincubated for 10 mins followed by substrate addition measured every 10 secs for 10 mins by spectrophotometric analysis; how it was run: as §1
Klebsiella aerogenes = assay: Inhibition of Enterobacter aerogenes EA1028 OXA-30 assessed as cefepime MIC at 4 ug/ml by broth microdilution method
How it was run: (§3)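 CLSI broth microdilution (M07-A9) against clinical strains expressing serine β-lactamases.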

[11] = target: Beta-lactamase (Klebsiella pneumoniae) (UniProt Q93LQ9); assay: Inhibition of Klebsiella pneumoniae KP1083 KPC-3 assessed as biapenem MIC at 4 ug/ml by broth microdilution method; how it was run: as §2
[12] = Volume of distribution in rat at 100 mg/kg, iv administered as 0.5 hrs infusion by HPLC-MS method; assay type: ADME, organism-based; conditions: in vivo
[13] = target: Class A carbapenemase KPC-2 (Escherichia coli) (UniProt A8DS27); assay: Inhibition of Escherichia coli EC1007 KPC-3 assessed as imipenem MIC at 4 ug/ml by broth microdilution method
Mus musculus = assay: Toxicity in Swiss webster neutropenic mouse lung infection model up to 1000 mg/kg, administered every 2 hrs starting at 2 hrs; assay type: organism-based; conditions: in vivo
[14] = AUC (0 to infinity) in rat at 300 mg/kg, iv administered as 0.5 hrs infusion by HPLC-MS method; assay type: ADME, organism-based; set-up: dose 300 mg/kg, time infinity, route intravenous; conditions: in vivo
[15] = Inhibition of chymotrypsin (unknown origin) using Suc-AAPF-AMC as substrate preincubated for 10 mins followed by substrate addition measured for 30 mins by spectrophotometric analysis; set-up: species or system Homo sapiens
How it was run: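 Chymotrypsin, from a commercial source, in 20 mM Tris-HCl, pH 8, 150 mM NaCl, 2.5 mM CaCl2. Incubated 10 min at 37 °C with varied inhibitor concentrations. Suc-AAPF-AMC (listed at 10 μM) was added and the reaction read for 30 min. Rates were relative to untreated; IC50 is the concentration giving 50% inhibition.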

Klebsiella pneumoniae [16] = assay: Inhibition of Klebsiella pneumoniae KP1087 CTX-M-15 assessed as biapenem MIC at 4 ug/ml by broth microdilution method
Klebsiella pneumoniae [17] = assay: Inhibition of Klebsiella pneumoniae KP1005 CTX-M-14 assessed as cefepime MIC at 4 ug/ml by broth microdilution method
[18] = target: T1, Beta-lactamase SHV-1 (Klebsiella pneumoniae) (UniProt P0AD64); assay: Inhibition of Klebsiella pneumoniae KP1082 SHV-1 assessed as imipenem MIC at 4 ug/ml by broth microdilution method
T1 sequence (whole entry): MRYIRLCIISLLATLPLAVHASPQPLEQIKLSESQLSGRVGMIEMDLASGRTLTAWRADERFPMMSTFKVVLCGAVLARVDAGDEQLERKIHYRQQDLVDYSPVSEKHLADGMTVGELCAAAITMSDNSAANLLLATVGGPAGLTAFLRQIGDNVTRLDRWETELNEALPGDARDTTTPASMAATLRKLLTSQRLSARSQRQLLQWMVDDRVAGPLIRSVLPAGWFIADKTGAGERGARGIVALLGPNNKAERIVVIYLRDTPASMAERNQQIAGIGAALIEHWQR

[19] = target: Beta-lactamase TEM (Enterobacter cloacae) (UniProt Q6W9J1); assay: Inhibition of Enterobacter cloacae ECL1058 TEM-1 assessed as ertapenem MIC at 4 ug/ml by broth microdilution method
Klebsiella oxytoca [20] = assay: Inhibition of Klebsiella oxytoca KX1019 OXA-2 assessed as ertapenem MIC at 4 ug/ml by broth microdilution method
[21] = Volume of distribution at steady state in human at 1 g administered as 3 hrs of infusion; assay type: ADME, organism-based; conditions: in vivo, iv, read-out: Vdss
How it was run: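 Healthy volunteers received 3 h infusions. Plasma concentrations were fit to a noncompartmental model to derive steady-state volume of distribution at the 1 g dose.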

[22] = target: T1, Beta-lactamase SHV-1 (Klebsiella pneumoniae); assay: Inhibition of Klebsiella pneumoniae KP1083 SHV-1 assessed as imipenem MIC at 4 ug/ml by broth microdilution method
Enterobacter cloacae = assay: Inhibition of Enterobacter cloacae EC1010 CMY-6 assessed as cefepime MIC at 4 ug/ml by broth microdilution method; how it was run: as §3
Chymase = Chymase (Homo sapiens, UniProt P23946); assay: Inhibition of chymase (unknown origin) using Suc-AAPF-AMC as substrate preincubated for 10 mins followed by substrate addition measured for 30 mins by spectrophotometric analysis
How it was run: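 Commercial chymase in 100 mM Tris, pH 8.0, 2 M NaCl, 0.01% Triton X-100. Mixed with inhibitor at various concentrations for 10 min at 37 °C before Suc-AAPF-AMC (listed at 40 μM), then fluorescence followed for 30 min. Rates were taken relative to a no-treatment control; IC50 is the concentration giving 50% inhibition.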

Chain of Chymase (P23946 whole entry): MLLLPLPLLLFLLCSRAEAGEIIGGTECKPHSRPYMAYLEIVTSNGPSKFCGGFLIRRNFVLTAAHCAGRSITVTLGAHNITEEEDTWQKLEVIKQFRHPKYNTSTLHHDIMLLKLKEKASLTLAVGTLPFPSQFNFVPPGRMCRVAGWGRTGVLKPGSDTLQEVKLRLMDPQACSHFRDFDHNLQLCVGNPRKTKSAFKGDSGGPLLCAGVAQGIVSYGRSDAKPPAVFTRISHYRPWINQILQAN

O=C(O)C[C@@H]1CC[C@H](NC(=O)Cc2cccs2)B(O)O1 [VABORBACTAM]
Ki [1]: 0.099 µM | MIC (Klebsiella pneumoniae [2]): ≤ 0.06 µg/mL | MIC [3]: < 0.06 µg/mL | MIC [4]: 2 µg/mL | Vd [5]: 0.55 L/kg | MIC (Klebsiella oxytoca [6]): 0.25 µg/mL | MIC [7]: 0.25 µg/mL | MIC (Klebsiella pneumoniae [8]): ≤ 0.06 µg/mL | Ki [9]: 0.029 µM | Ki [10]: 0.11 µM | MIC (Klebsiella aerogenes): 0.5 µg/mL | MIC [11]: < 0.06 µg/mL | Vd [12]: 0.97 L/kg | MIC [13]: 0.13 µg/mL | Activity (Mus musculus): Non-toxic | AUC(0-inf) [14]: 239 µg·h/mL | IC50 [15]: > 1000 µM | MIC (Klebsiella pneumoniae [16]): 0.25 µg/mL | MIC (Klebsiella pneumoniae [17]): 4 µg/mL | MIC [18]: 0.13 µg/mL | MIC [19]: 0.25 µg/mL | MIC (Klebsiella oxytoca [20]): 0.25 µg/mL | Vd [21]: 21 L | MIC [22]: 0.13 µg/mL | MIC (Enterobacter cloacae): 4 µg/mL | IC50 (Chymase): > 1000 µM
